# From PubChem
# PAFAH1B2 inh – PAFAH1B2 (human) inhibition; P68402; recombinant PAFAH1B2, FP-rhodamine activity probe, fluorescence polarization; inhibition, % at 3.39 µM; 340,000 compounds, 1.2% hits; AID 492953;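 active = inhibition above the mean of all tested compounds plus 3 SD, cut at about 24% in these data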;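 also: 0% = enzyme with DMSO and 100% = wells lacking PAFAH1B2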
# Target sequence (P68402 whole entry, looked up): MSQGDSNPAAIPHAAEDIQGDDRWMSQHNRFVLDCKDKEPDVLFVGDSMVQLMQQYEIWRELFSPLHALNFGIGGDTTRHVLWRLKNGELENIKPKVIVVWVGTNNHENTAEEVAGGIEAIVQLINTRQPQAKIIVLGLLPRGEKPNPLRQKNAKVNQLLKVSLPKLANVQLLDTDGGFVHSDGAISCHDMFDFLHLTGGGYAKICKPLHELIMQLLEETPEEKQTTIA
# pPAFAH inh – inhibitors of human plasma PAF acetylhydrolase (pPAFAH); inhibition, % at 3.39 µM; recombinant pPAFAH, FP-rhodamine probe fluorescence polarization; Q13093; 330,000 compounds, 1.5% hits; AID 463082;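 active = inhibition above the mean inhibition across the screen plus 3 SD, cut at about 25% in these data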;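 also: inhibitors block binding of the rhodamine activity-based probe so polarization drops; 0% = enzyme with DMSO and 100% = wells lacking pPAFAH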
# ARFGAP1 inh – inhibitors of rat ARFGAP1. Arfgap1-stimulated ARF1 GTP hydrolysis, GDP FP detection. inhibition, % at 16.5 µM. 360,000 compounds, 0.26% hits. AID 651572;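 active = inhibition above a per-plate limit, mean inhibition of low control wells plus 3 SD, cut at about 25% in these data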;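 also: 0% = DMSO wells with enzyme and 100% = wells lacking Arfgap1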
# Target sequence (Q62848 1-136 limits assumed): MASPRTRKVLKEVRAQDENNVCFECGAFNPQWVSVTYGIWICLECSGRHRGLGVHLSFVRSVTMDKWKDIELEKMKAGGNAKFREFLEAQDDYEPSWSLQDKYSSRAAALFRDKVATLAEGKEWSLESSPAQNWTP
#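 Material: truncated rat Arfgap1 GAP domain; Incubation: compound-enzyme preincubation 20 min, reaction 120 min, detection 60 min, 25 °C; Read-out: percent inhibition of Arfgap1-stimulated GTP hydrolysis; Technique: FP, GDP Alexa 633 tracer displaced from anti-GDP antibody, 620/688 nm; Controls: No-Arfgap1 wells (100%) versus DMSO full-reaction wells (0%); Replication: single well per compound.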
# ASAP1 inh – blocks human ASAP1-stimulated Arf1 GTP hydrolysis; Q9ULH1; GDP FP detection; inhibition, % at 16.5 µM; 360,000 compounds, 0.19% hits; AID 624377; in the data active = inhibition above about 25%;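 also: 0% = vehicle with enzyme and substrate and 100% = no enzyme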
# PAFAH1B3 inh – PAFAH1B3 (human) inhibition; Q15102; recombinant PAFAH1B3, FP-rhodamine probe, fluorescence polarization; inhibition, % at 3.39 µM; 340,000 compounds, 0.28% hits; AID 492972;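 active = inhibition above the screen-wide average of all tested compounds plus 3 SD, cut at about 25% in these data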;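 also: 0% = enzyme with DMSO only and 100% = wells lacking PAFAH1B3 protein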
# PAFAH2 inh – inhibitors of human PAFAH2. Q99487. recombinant PAFAH2, FP-rhodamine activity probe, fluorescence polarization. inhibition, % at 3.39 µM. 340,000 compounds, 0.99% hits. AID 492956;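 active = inhibition above the mean over all tested compounds plus 3 SD, cut at about 30% in these data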;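 also: inhibitors block probe labeling of enzyme so polarization drops; 0% = enzyme with DMSO and 100% = wells lacking PAFAH2 protein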
# The depositor's hits bear a star; nt = no result given. A selection: hits, their analogues and other compounds. The true share with any hit is near 2.7%.
SMILES,PAFAH1B2 inh,pPAFAH inh,ARFGAP1 inh,ASAP1 inh,PAFAH1B3 inh,PAFAH2 inh
COC(=O)C1=C(C)NC(=S)NC1c1ccc(Br)cc1 (stereo not given),nt,nt,-7,2,nt,nt
N/C(=N\OC(=O)c1ccc(Cl)cc1Cl)c1ccc(Cl)cc1,37*,-4,0,4,7,-22
Cc1ccc(SCC(=O)NC(C)c2ccccc2)cc1 (stereo not given),34*,-4,3,13,0,0
Cc1ccc(NC(=O)COC(=O)CCC(=O)c2cccs2)cc1S(=O)(=O)N1CCOCC1,5,7,1,-3,9,-1
COC(=O)[C@]12C[C@H](CC(=O)NCc3ccccc3)C(=O)N(Cc3ccccc3)C1=C[C@H](C(C)(C)C)O[C@@H]2C,nt,nt,2,1,nt,nt
NC(=O)CCN(C(=O)c1cccc(S(=O)(=O)N2CCc3ccccc32)c1)c1ccccc1,27*,-1,10,-1,4,-3
CCN1CCN(S(=O)(=O)c2ccc(Cl)c(C(=O)NC3CC3)c2)CC1,24*,-1,3,15,9,5
COc1cc(C(=O)Nc2c(C(=O)O)[nH]c3ccccc23)cc(OC)c1OC,8,nt,-6,-6,6,1
CC1CCc2sc(C(=O)N3CCN(c4ncccn4)CC3)cc2C1 (stereo not given),0,28*,5,15,-7,5
CCC(=O)N(C1=C(NC)C(=O)c2ccccc2C1=O)C(C)C,2,6,16,-2,15,-3
O=C(Nc1ccccn1)C1(c2ccccc2)CCCC1,26*,1,-3,3,2,-4
O=C1NC(=Nc2ccccc2)/C(=C/c2ccco2)S1,-2,34*,17,12,7,1
O=C(CCl)N1CCN2C(=O)c3ccccc3C12c1ccc(Cl)cc1 (stereo not given),4,-1,7,-7,10,2
CC(C)(C)C1CCC2(CC1)C(C#N)=C(SCC(=O)Nc1ccccc1)NC(=O)C2C#N (stereo not given),57*,9,0,7,8,5
CC[C@]12c3[nH]c4ccc(OC)cc4c3CCN1C(=O)C(CC(=O)NCc1ccc(OC)c(OC)c1)C[C@@H]2C(=O)N1CCN(C(=O)C2CC2)CC1 (stereo not given in full),-8,4,1,-11,-10,-9
CC(C)(C)c1ccc(NC(=O)COC(=O)c2ccc(NS(=O)(=O)c3ccc(F)c(F)c3)cc2)cc1,-6,31*,17,20,-9,24
O=[N+]([O-])c1ccc(COc2ccccc2CO)cc1,nt,nt,-1,-1,nt,nt
NS(=O)(=O)c1cccc(NC(=O)COC(=O)CSCc2ccccc2)c1,2,28*,5,2,8,14
COc1ccc(/C=C2\C(=N)N3N=C(CC(=O)N4CCOCC4)SC3=NC2=O)cc1,2,7,6,-2,-2,3
CCn1c(C)c(C(C)=O)c(NCc2ccccc2)nc1=S,15,26*,-6,-10,3,4
CCN(C1CCCCC1)S(=O)(=O)c1ccc(S(=O)(=O)N2CCN(CCC#N)CC2)cc1,25*,1,4,3,11,3
COc1ccccc1NC(=O)COC(=O)C12CC3CC(CC(Cl)(C3)C1)C2,24,-4,12,2,4,1
COc1ccc(S(=O)(=O)Nc2ccc(Nc3ccccc3)cc2)cc1,nt,27*,5,3,nt,nt
CC(C)(C)S(=O)(=O)N1C[C@@H]2C(=C(CCO)C[C@@H]3C(=O)N(c4ccccc4)C(=O)[C@@H]32)[C@H]1CCO,nt,nt,-1,-6,nt,nt
O=C(C(=O)N1CCN(C(=O)c2ccccc2C(F)(F)F)CC1)c1cccc(C(F)(F)F)c1,nt,nt,2,4,nt,nt
SMILES,PAFAH1B2 inh,pPAFAH inh,ARFGAP1 inh,ASAP1 inh,PAFAH1B3 inh,PAFAH2 inh
C=C(C)C(COc1c2occc2cc2ccc(=O)oc12)OC(C)(C)C(O)COc1c2occc2cc2ccc(=O)oc12 (stereo not given),66*,7,13,10,7,1
O=C(CN1CCN(c2ccc(O)cc2)CC1)Nc1ccc(SC(F)F)cc1,-1,33*,-2,6,7,-5
COc1ccc(C(=O)Nc2ccc(S(=O)(=O)N3CCCC3)cc2)cc1,4,-2,8,20,-1,-5
CC(C)[C@@H]1CC[C@@H](C)C[C@H]1O,nt,nt,-15,3,nt,nt
CCOc1ccc(Cc2nnc(SCC(=O)c3ccc(OC)cc3)o2)cc1,-1,2,-5,4,-8,3
CCN(C(=O)CSc1nc2cc(S(=O)(=O)N(CC)CC)ccc2n1CC)C1CCS(=O)(=O)C1 (stereo not given),-1,3,-4,1,1,-2
